Biological target: Amyloid-beta precursor protein (Homo sapiens, UniProt P05067)
Assay: Inhibition of gamma-secretase
Outline: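 Membrane preparation (5.0 µg total protein, in 20 mM Hepes pH 5.0, 5 mM EDTA) incubated 2 h at 37 °C with compound serially diluted in DMSO then in start buffer (Hepes pH 7.5, 5 mM EDTA); 2% DMSO final. Quenched with Tris/NaCl/BSA/Triton mix carrying biotin-W02 and Europium-labelled G2-10 (both Aβ40-specific) plus allophycocyanin-streptavidin. Signal developed 2–16 h at room temperature; HTRF at 665 nm. IC50 as mean of ≥2 determinations.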

Sequence of Amyloid-beta precursor protein (P05067 whole entry): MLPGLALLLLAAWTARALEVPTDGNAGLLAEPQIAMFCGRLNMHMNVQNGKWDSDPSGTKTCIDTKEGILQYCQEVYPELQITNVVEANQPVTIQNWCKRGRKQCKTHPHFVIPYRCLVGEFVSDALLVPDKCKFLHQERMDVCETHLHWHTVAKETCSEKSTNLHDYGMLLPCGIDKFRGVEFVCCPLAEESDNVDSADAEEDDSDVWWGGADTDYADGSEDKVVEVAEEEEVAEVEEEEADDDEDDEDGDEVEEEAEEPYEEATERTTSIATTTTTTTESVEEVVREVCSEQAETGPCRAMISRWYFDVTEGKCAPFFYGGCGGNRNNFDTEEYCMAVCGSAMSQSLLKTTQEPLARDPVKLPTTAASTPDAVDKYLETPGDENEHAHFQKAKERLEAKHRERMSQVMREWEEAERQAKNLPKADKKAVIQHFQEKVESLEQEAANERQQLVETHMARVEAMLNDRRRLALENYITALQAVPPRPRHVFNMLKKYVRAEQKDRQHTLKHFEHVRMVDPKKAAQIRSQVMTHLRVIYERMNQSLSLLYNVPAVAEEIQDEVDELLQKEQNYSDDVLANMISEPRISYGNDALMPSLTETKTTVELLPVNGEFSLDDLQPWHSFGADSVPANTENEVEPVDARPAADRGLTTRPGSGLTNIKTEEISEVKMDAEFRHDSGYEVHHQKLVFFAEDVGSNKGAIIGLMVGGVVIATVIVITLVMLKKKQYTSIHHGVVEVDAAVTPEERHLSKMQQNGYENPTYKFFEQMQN

| Structure (SMILES) | IC50 |
| --- | --- |
| O=C(NCCCn1ccnc1)OCCC1CCc2ccccc2N1S(=O)(=O)c1ccc(Cl)cc1 (stereo unspecified) [2-(1-(4-chlorophenylsulfonyl)-1,2,3,4-tetrahydroquinolin-2-yl)ethyl 3-(1H-imidazol-1-yl)propylcarbamate] | 280 nM |
| CN1CCCC1CCNC(=O)OCCCC1CCc2ccccc2N1S(=O)(=O)c1ccc(Cl)cc1 (stereo unspecified) [3-(1-(4-chlorophenylsulfonyl)-1,2,3,4-tetrahydroquinolin-2-yl)propyl 2-(1-methylpyrrolidin-2-yl)ethylcarbamate] | 220 nM |
| O=C(NCCCn1ccnc1)OCCCC1CCc2ccccc2N1S(=O)(=O)c1ccc(Cl)cc1 (stereo unspecified) [3-(1-(4-chlorophenylsulfonyl)-1,2,3,4-tetrahydroquinolin-2-yl)propyl 3-(1H-imidazol-1-yl)propylcarbamate] | 86 nM |
| O=C(OCCCC1CCc2ccccc2N1S(=O)(=O)c1ccc(Cl)cc1)N1CCN(C2CCCCC2)CC1 (stereo unspecified) [3-(1-(4-chlorophenylsulfonyl)-1,2,3,4-tetrahydroquinolin-2-yl)propyl 4-cyclohexylpiperazine-1-carboxylate] | 180 nM |
| CN1CCCC1CCNC(=O)OC[C@H]1CC[C@@H](c2ccccc2)N1S(=O)(=O)c1ccc(Cl)cc1 (stereo partly drawn) [((2R,5S)-1-(4-chlorophenylsulfonyl)-5-phenylpyrrolidin-2-yl)methyl 2-(1-methylpyrrolidin-2-yl)ethylcarbamate] | 600 nM |
| O=C(OC[C@H]1CC[C@@H](c2ccccc2)N1S(=O)(=O)c1ccc(Cl)cc1)N1CCN(CCO)CC1 [((2R,5S)-1-(4-chlorophenylsulfonyl)-5-phenylpyrrolidin-2-yl)methyl 4-(2-hydroxyethyl)piperazine-1-carboxylate] | 540 nM |

From BindingDB's records for doi:10.1016/j.bmcl.2007.03.055 (Pharmacopeia Drug Discovery, 2007)
